Data published in ChEMBL document CHEMBL1155733, “Flavonoid, iridoid, and lignan glycosides from Putoria calabrica” (J Nat Prod, 2001).
The source made the active and inactive calls. The calls are words filed in the database; no cut-off is given here.

Tested on: not listed separately
Assay: Antioxidant activity assessed as radical scavenging activity in FMLP-stimulated human PMNC by chemiluminescence assay
Assay type: functional
In short: (§1)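 Human PMNs in HBSS (5 × 10⁶ cells/ml) preincubated 30 min at 37 °C with luminol (0.2 mM, as added) and test solution (ethanol stock diluted in HBSS). Stimulated with FMLP (0.5 μM, as added). Luminol-enhanced chemiluminescence recorded in cpm for 15 min at 37 °C. Area under the curve expressed as % of compound-free control; five measurements per concentration, averaged. Quercetin served as positive control.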

IC50 [µM] | SMILES
0.3 | C[C@@H]1O[C@@H](O[C@H]2[C@H](Oc3c(-c4ccc(O)c(O)c4)oc4cc(O[C@@H]5O[C@H](CO)[C@@H](O)[C@H](O)[C@H]5O)cc(O)c4c3=O)OC[C@H](O)[C@@H]2O)[C@H](O)[C@H](O)[C@H]1OC(=O)/C=C/c1ccc(O)c(O)c1 [CALABRICOSIDE B]
0.25 | C[C@@H]1O[C@@H](O[C@H]2[C@H](Oc3c(-c4ccc(O)c(O)c4)oc4cc(O[C@@H]5O[C@H](CO)[C@@H](O)[C@H](O)[C@H]5O)cc(O)c4c3=O)OC[C@H](O)[C@@H]2O)[C@H](O)[C@H](O)[C@H]1O [CALABRICOSIDE A]

SMILES | IC50 [µM]
O=c1c(O)c(-c2ccc(O)c(O)c2)oc2cc(O)cc(O)c12 [QUERCETIN] | 0.5

Species: Homo sapiens
Assay: Antioxidant activity assessed as radical scavenging activity in FMLP-stimulated human PMNC up to 30 uM by chemiluminescence assay
Assay type: functional
In short: as §1

SMILES | Activity
O=C1O[C@H]2C=C(CO)[C@H]3[C@H](O[C@@H]4O[C@H](CO)[C@@H](O)[C@H](O)[C@H]4O)OC=C1[C@H]32 | inactive
O=C(O)C1=CO[C@@H](O[C@@H]2O[C@H](CO)[C@@H](O)[C@H](O)[C@H]2O)[C@@H]2C(CO)=CC[C@H]12 | inactive
COc1cc([C@H]2OC[C@H]3[C@@H]2CO[C@@H]3c2cc(OC)c(O[C@@H]3O[C@H](CO)[C@@H](O)[C@H](O)[C@H]3O)c(OC)c2)cc(OC)c1O[C@@H]1O[C@H](CO)[C@@H](O)[C@H](O)[C@H]1O | inactive
O=C(O)C1=CO[C@@H](O[C@@H]2O[C@H](CO)[C@@H](O)[C@H](O)[C@H]2O)[C@@H]2C(CO)=C[C@@H](O)[C@H]12 | inactive
CC(=O)OCC1=C[C@@H]2OC(=O)C3=CO[C@@H](O[C@@H]4O[C@H](CO)[C@@H](O)[C@H](O)[C@H]4O)[C@H]1[C@@H]32 | inactive
COc1cc(C[C@H]2CO[C@@H](c3ccc(O[C@@H]4O[C@H](CO)[C@@H](O)[C@H](O)[C@H]4O)c(OC)c3)[C@H]2CO)ccc1O[C@@H]1O[C@H](CO)[C@@H](O)[C@H](O)[C@H]1O | inactive
CSC(=O)OCC1=C[C@H](O)[C@H]2C(C(=O)O)=CO[C@@H](O[C@@H]3O[C@@H](CO)[C@@H](O)[C@@H](O)[C@H]3O)[C@H]12 | inactive
CC(=O)OCC1=C[C@H](O)[C@@H]2C(C(=O)O)=CO[C@@H](O[C@H]3O[C@@H](CO)[C@H](O)[C@@H](O)[C@@H]3O)[C@H]12 | inactive
CSC(=O)OCC1=C[C@@H]2OC(=O)C3=CO[C@@H](O[C@@H]4O[C@H](CO)[C@@H](O)[C@H](O)[C@H]4O)[C@H]1[C@@H]32 | inactive
